A selection: hits, their analogues and other compounds. The true share with any hit is near 1.6%.
PPC-1+TRAIL kill = compounds killing PPC-1 cancer cells with TRAIL present, primary screen, TRAIL potentiator project, ATPLite luminescence, uHTS. 220,000 tested, 0.41% active. cell killing (% activity), % at 4 µM or 5 µM. PPC-1 cells + TRAIL, ATPLite viability luminescence;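 active = cell killing above 50% in the first pass at 4 µM, then a duplicate retest at 5 µM averaging 50% or more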
FLuc inh counter = firefly luciferase enzyme inhibitors, primary screen, artefact control for luciferase-based inhibitor screens, biochemical, luminescence, ATPLite; 200,000 tested, 1.5% active; inhibition, % at 10 µM; 10 min; Luciferin 4-monooxygenase (Photinus pyralis), P08659;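 active = inhibition above about 50% when tested at 10 µM, limit read from the data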
Target sequence (P08659 whole entry, looked up): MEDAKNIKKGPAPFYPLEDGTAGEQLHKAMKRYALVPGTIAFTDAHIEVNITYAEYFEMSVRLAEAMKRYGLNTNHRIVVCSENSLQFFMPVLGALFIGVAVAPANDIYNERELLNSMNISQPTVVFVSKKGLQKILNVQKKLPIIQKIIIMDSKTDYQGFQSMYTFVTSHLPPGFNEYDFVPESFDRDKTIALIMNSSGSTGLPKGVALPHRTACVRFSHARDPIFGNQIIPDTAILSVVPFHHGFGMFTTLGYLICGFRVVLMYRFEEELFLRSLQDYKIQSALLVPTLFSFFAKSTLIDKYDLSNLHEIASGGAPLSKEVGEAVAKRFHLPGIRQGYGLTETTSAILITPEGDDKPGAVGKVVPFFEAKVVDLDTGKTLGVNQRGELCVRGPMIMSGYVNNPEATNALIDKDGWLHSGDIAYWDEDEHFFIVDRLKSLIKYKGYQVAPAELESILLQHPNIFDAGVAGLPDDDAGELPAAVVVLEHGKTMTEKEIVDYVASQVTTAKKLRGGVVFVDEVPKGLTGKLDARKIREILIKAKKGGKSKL
FLuc act counter = FLuc activators, initial screening, artefact control for FLuc-dependent activation tests, biochemical, ATPlite luminescence; 200,000 tested, under 10 active; activation factor at 10 µM; Luciferin 4-monooxygenase (Photinus pyralis), P08659; AID 1027, 2008; ATPlite luciferase biochemical, 10 min; 0 = ATP-free wells, 1 = DMSO control;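 active = luciferase activation factor, scaled between plate controls, of at least 2 with compound at 10 µM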
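Assay system: Luciferase/luciferin reagent mix; Medium: PBS as buffer for the ATP substrate; Dosing: test compounds dosed from 2 mM stocks in 100% DMSO; Times: 10 min, room temperature; Signal: luminescence from luciferase reaction; Read-out: luciferase activation; Controls: No-ATP low control, compound-free enzyme-plus-ATP high control.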
C8 TRAIL sens = viability loss with TRAIL in NB7+C8 cells, primary screen, TRAIL sensitizer project, cell-based, ATPlite luminescence; AID 624354, 2012; 360,000 tested, 1% active; inhibition (viability loss, TRAIL sensitization), % at 10 µM;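 active = compounds causing at least 50% loss of cell viability in the single-dose screen, relative to plate controls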
PPC1 cytotox = cytotoxicity in PPC-1 cells, confirmation, cytotoxicity control for TRAIL apoptosis potentiator project, cell-based, ATP content luminescence; shares compounds with PPC-1+TRAIL kill; 1,200 tested, 50% active; cytotoxicity, % at 5 µM; PPC-1 viability, ATPlite luminescence, overnight; AID 1447, 2008;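 active = reconfirmed compounds whose average cytotoxicity reaches 50% or more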
Hits are given with their value; i = inactive; nt = no result given.

SMILES	PPC-1+TRAIL kill	FLuc inh counter	FLuc act counter	C8 TRAIL sens	PPC1 cytotox
O=C(/C(=C/c1ccncc1)n1ccnc1)c1ccc(Cl)cc1Cl	i	nt	nt	nt	nt
COc1ccc(C2N(C(=O)c3ccccc3)CCN2C(=O)c2ccccc2)cc1	i	i	i	i	i
Fc1cccc(Cl)c1/C=C/c1cnc2ccccc2n1	nt	nt	nt	i	nt
Cc1nnsc1C(=O)N/N=C/c1c(F)cccc1Cl	i	i	i	i	nt
CCCSc1cc(NCCOC(=O)CCC)c([N+](=O)[O-])c2nonc12	i	i	i	i	nt
Cc1cc(N2CCOCC2)nc2ccc(NC(=O)CCC(=O)N3CCC(C)CC3)cc12	i	i	i	i	nt
Clc1ccc(-c2nnc(SCc3ccon3)o2)c(Cl)c1	i	77.9	i	48.2	i
Cc1ccccc1N1C(N)=NC(N)=NC1(C)C	i	i	i	nt	nt
Nc1cc(Cl)nc(N/N=C/c2ccc([N+](=O)[O-])cc2)n1	i	i	i	i	nt
O=C(CCc1nnc2ccc(N3CCOCC3)nn12)Nc1ccc(F)cc1F	nt	nt	nt	i	nt
COc1ccc(OCC(=O)O/N=C(\N)Cc2cccs2)cc1	i	i	i	i	nt
Cc1nc2sc(-c3ccccc3)cc2c(=O)[nH]1	65.0	90.1	i	77.2	60.6
c1ccc2c(c1)[nH]c1c(N3CCN(C4CCCCC4)CC3)ncnc12	nt	nt	nt	i	nt
CCCOc1ccc(C(=O)C(c2ccccc2)N2CCOCC2)cc1 (configuration not stated)	i	i	i	i	i
CCc1cccc(NC(=O)NC(=O)Cn2nnc(C(=O)OC)c2C(=O)OC)c1	i	i	i	i	nt
Cn1c(=N)n(CC(=O)c2ccccc2)c2ccccc21	53.0	nt	nt	80.6	56.9
CCCCNc1nnc(Cc2ccc(Cl)cc2)c(=O)[nH]1	nt	nt	nt	i	nt
COC(=O)c1ccccc1NCc1cc(=O)oc2cc(O)c(O)cc12	nt	nt	nt	i	nt
COC(=O)c1cc(=O)n(-c2ccccc2)c(=Nc2ccccc2)s1	i	i	i	i	nt
COC(=O)C1=C(C)N(CCCC(=O)O)C(=O)NC1c1ccc([N+](=O)[O-])cc1 (configuration not stated)	nt	nt	nt	i	nt
CCCOc1ccc(-c2nnc(-c3ccco3)o2)cc1	i	77.0	i	54.9	i
Cc1nc(SCC(=O)Nc2nc3ccccc3s2)c(C#N)c(C)c1C	95.5	i	i	95.3	96.0
COc1cc(/C=N/Nc2nn3cnnc3c3ccccc23)ccc1O	79	94	i	78	77
Cc1ccccc1C(=O)NC(NC(=S)Nc1ccc(S(N)(=O)=O)cc1)C(Cl)(Cl)Cl (configuration not stated)	i	i	i	i	nt
S=C(Nc1ccc(Cl)cc1)c1nc2ccccc2s1	i	i	i	i	nt
SMILES	PPC-1+TRAIL kill	FLuc inh counter	FLuc act counter	C8 TRAIL sens	PPC1 cytotox
CCn1c(O)c(C=NC2CCCC(C)C2C)sc1=S (configuration not stated)	i	nt	nt	i	nt
CCCC(C)NC(=O)C1CC(=O)N(CCc2ccc(F)cc2)C1 (configuration not stated)	nt	nt	nt	i	nt
O=c1[nH]c2ccc(S(=O)(=O)Nc3ccc(-c4nnc5n4CCCCC5)cc3)cc2o1	i	i	i	i	nt
O=C(Nc1cccc(F)c1)c1ccc2c(c1)OCCO2	nt	nt	nt	i	nt
COc1cc(SC)ccc1C(=O)Nc1cc(C)c(OCC(=O)N2CCOCC2)c(C)c1	nt	nt	nt	i	nt
COc1ccc(C(=O)CSc2n[nH]c(-c3ccco3)n2)cc1	i	i	i	i	nt
COc1ccccc1C(=O)O/N=C1/CCCc2c1ccc(OC)c2[N+](=O)[O-]	i	i	i	i	nt
COCCOC(=O)CSc1ncccc1-c1nc2cc(C)c(C)cc2[nH]1	57.3	74.8	i	65.4	59.1
O=C(Nc1cc2nn(-c3ccccc3)nc2cc1Cl)c1ccco1	i	i	i	i	nt
O=C(CN1CCN(c2ccc(F)cc2)CC1)N1CCC(Cc2ccccc2)CC1	i	i	i	i	nt
CCOC(=O)N1CCC(NC(=O)c2cnn3c(C(F)(F)F)cc(-c4cccc(OC)c4)nc23)CC1	i	i	i	nt	nt
COc1ccc(-c2nsc3c(N4CCCCC4)ncnc23)cc1	79	89	i	85	78
COc1cc(/C=N/Nc2nc(C)cc(C)n2)ccc1O	nt	nt	nt	i	nt
CC(C)CC(=O)NN(C)c1nc(-c2ccccc2)nnc1C(F)(F)F	i	i	i	i	nt
O=C(N/N=C/c1cccc(Cl)c1)c1c(O)c2c([nH]c1=O)CCCC2	i	nt	nt	i	nt
COc1ccc(-[n+]2c(C)cc(/C=C3\Sc4ccccc4N3C)cc2C)cc1	i	i	i	i	nt
Cc1cc(C(=O)CN2C(=O)C3CC=CCC3C2=O)c(C)n1-c1ccccc1 (configuration not stated)	i	74.0	i	62.8	53.0
CCCCNc1c(-c2ccc(SC3CCCCC3)c(OC)c2)nc2ccc(C)cn12	nt	nt	nt	i	nt
CC(C)N(CC#CC(O)(c1ccccc1)c1ccccc1)C(C)C	i	nt	nt	i	nt
CC1(C)CC2CC(C)(CN2S(=O)(=O)c2cccc(C(=O)OCC(=O)NC(N)=O)c2)C1 (configuration not stated)	nt	nt	nt	i	nt
COc1ccc(-c2nc(-c3cccs3)no2)cc1	i	nt	nt	62.5	i
O=C1/C(=C/c2ccc(N3CCOCC3)o2)SC(=Nc2ccccc2)N1CCc1c[nH]c2ccccc12	i	i	i	i	i
CSc1nnc(-c2ccccc2SC)o1	i	i	i	i	nt
CN(c1ncc(C(F)(F)F)cc1Cl)n1cc(C(=O)O)c2ccccc2c1=O	i	i	i	i	nt
CN(c1cccc(NC(=O)c2ccc(C(C)(C)C)cc2)c1)S(C)(=O)=O	i	80	i	73	53
SMILES	PPC-1+TRAIL kill	FLuc inh counter	FLuc act counter	C8 TRAIL sens	PPC1 cytotox
COc1ccccc1-[n+]1c(C)cc(/C=C2\Sc3ccccc3N2C)cc1C	82.3	nt	nt	84.3	81.6
Oc1ccc(-n2cnnn2)cc1	i	i	i	i	i
CSc1ncccc1C(=O)OCC(=O)Nc1ccc2c(c1)OCO2	i	i	i	i	nt
CC(C)NC(=O)C1CCCN(S(=O)(=O)c2cccs2)C1 (configuration not stated)	i	i	i	i	i
Cc1ccc(-c2cc3c(N=O)c4ccccc4c-3n[nH]2)cc1	94.6	93.6	i	93.5	94.3
O=C(/C=C\Nc1cccc(F)c1)c1ccc2c(c1)OCO2	74	90	i	72	71
COC(=O)c1ccccc1NC(=O)CN1C(=O)NC2(CCCCCCC2)C1=O	nt	nt	nt	i	nt
CCCCN1C(=O)/C(=C2\SC(N3CCCCC3)=NC2=O)c2ccccc21	i	54.6	i	i	i

Screens as filed in PubChem BioAssay.
